Laboratory results: the EternaBench riboswitch data

Test system: MS2 coat protein
Test: apparent Kd, MS2 coat protein; higher = weaker binding; RNA-MaP array; FMN 200 µM where present
Outline: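 On Illumina sequencing-chip clusters, designs were transcribed by stalled E. coli RNA polymerase and titrated with SNAP-549-labelled MS2 coat protein (0.7 or 1.5 nM, doubling to 3 µM), without and then with constant ligand, in 100 mM Tris-HCl pH 7.5, 80 mM KCl, 4 mM MgCl2, BSA, DTT, yeast tRNA and Tween-20. Apparent Kd is the median of filtered per-cluster curve fits to green signal normalised to red-channel RNA signal and control-cluster median Fmax.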

[1] = designed as: OFF switch for flavin mononucleotide, no ligand
[2] = ligand present: flavin mononucleotide, designed as: OFF switch for flavin mononucleotide
[3] = designed as: ON switch for flavin mononucleotide, no ligand
[4] = ligand present: flavin mononucleotide, designed as: ON switch for flavin mononucleotide

Row | Sequence | apparent Kd [1] [nM] | apparent Kd [2] [nM] | apparent Kd [3] [nM] | apparent Kd [4] [nM]
1 | AAACACGGCGAACCGGCGUUCGUACAUGAGGAUCACCCAUGUCAGGAUAUCUCGAUCUUUGAAUGAGAGAAGGGACAGGAUCCU | 700 | 375 |  | 
2 | UCACGGCUCGGAGGAUAUGACACAUGAGGAUCACCCAUGUGUGUAAGCCAAUAAACCUACAAAUGUCAGAAGGCCGCGCCUCAU | 15.3 | 14.7 |  | 
3 | GGUCUUCAAGUCAGGAUAUCGUCUAAUCGAUCUAACGAGAAGGGACAUGAGGAUCACCCAUGUCGUCUCAUCAG | 19.1 | 28.5 |  | 
4 | GGUGGCGUGAUAACGCUAGAUAUAACAUGAGGAUCACCCAUGUAGGAUAUCCCGCCGAGAGGGCGGGAGAAGGACAAUCAAUGG | 45.2 | 47.2 |  | 
5 | AUAUUGAUAGUAAGGAUAUGCGUGUGUGUAGUUAUGCAGAAGGUACAUGAGGAUCACCCAUGUAUUAAUGUGUG | 18.1 | 21.6 |  | 
6 | GACUGAUUGUAGAAGGUACUUAAUACUCAUGUAACAUGAGGAUCACCCAUGUAUCACCCAUAUUGUAAGGAUAUACAUAUCUCA |  |  | 337 | 167
7 | GCCUCAUCCGUCAGGAUAUACAGCCGCUCCCUGUUGUAGAAGGGACAUGAGGAUCACCCAUGUACGUACCACCC | 53.6 | 117 |  | 
8 | GAGUAGUAAGGAUAUGUCUCUGGUGGCUACGGUCACUAGAGGCAGAAGGUACAUGAGGAUCACCCAUGUUUUUU | 17.2 | 19.3 |  | 
9 | CGACGAGUGGAGAAGGACUUUGACUAGCACAGGGUAGGAUAUCCACAUGAGGAUCACCCAUGUAGGAUACUUAUUGGGCCGCCU | 6.96 | 22.8 |  | 
10 | GUGUACAGAGGAUAUGCUGGAAUCUAGCGAAGCUAGGUUCCACAUGAGGAUCACCCAUGUAGAAGGCUGUACAC | 23.3 | 14.2 |  | 
11 | UCGCGGGUGCAGAAGGGAUAGGCCUAUUGUCGUGGAGUCUAAACUUAACAUGAGGAUCACCCAUGUCAGGAUAUGCCCACGCGA | 9.17 | 10.2 |  | 
12 | ACAUGAGGAUCACCCAUGUUCACAUAGGAUAUUGAUUAUAUUGGAUAUAUUUUUUUUAUAAUACACAAGAAGGAUGCAAGAUGG |  |  | 19.3 | 16.3
13 | AAGAGUAGAGGAUAUACAUGAGGAUCACCCAUGUAAUCCAGAUAAGGAAGCAUGGCGUGUAGAAGGCUGCAUGA | 38.5 | 42.4 |  | 
14 | GGAUGACAAAGUCAUCCUUAACGAACAUGAGGAUCACCCAUGUAGGAUAUGGAACUCAAAGAGUUCCAGAAGGACAUGUGCCUU | 33.7 | 213 |  | 
15 | GAGUGGUAGAGAGGAUAUGCAUUGUUAUUAAAUGCAGAAGGUUUUAACAUGAGGAUCACCCAUGUAGGACUAUUCCUGUGUUUC |  |  | 15.5 | 13.6
16 | GGGUUGCUACAAGGAUAUGAUGAAAGUGAGACAUCAGAAGGUGUAGUAUCACAUGAGGAUCACCCAUGUAGAACAACCCAAACC |  |  | 369 | 23
17 | AACGAUCUAGGAUAUACAUGAGGAUCACCCAUGUAAGAGCCCGAACCGGGCUCCCUCUGUAGAAGGAGGUCAAA | 32.7 | 40.3 |  | 
18 | UCCUUGUCCUGAGGAUAUCCGUGGUUCCCGAAAGGAGAAGGCAGGACAUGAGGAUCACCCAUGUACCCAGAAAACGUGCAGAGU | 163 | 273 |  | 
19 | GGAUCGAGUGUGAGGAUAUGCUGGUCCUUGGAUCAGCAGAAGGCACAUGAGGAUCACCCAUGUGGUAACGGUCC | 190 | 537 |  | 
20 | AUCUAUCAUGUAGGAUAUGCGUGGCGAAGCUAUGCAGAAGGACAUGAGGAUCACCCAUGUCUUUCUGUCUGCGGACGGACAGGA | 23.6 | 72.7 |  | 
21 | AAAAGACAUGAGGAUCACCCAUGUCAAGACGUAGGAGGAUAUGUCGUGAAAAAAGACUUGACAGAAGGCCUGUGUC |  |  | 18.7 | 15.4
22 | AGUUAAUAUCGAGGAUAUAAGUCUAAGACAUGAGGAUCACCCAUGUAUGUCUUAGAAGGCGAUAUUAACAGCAUGUUACAUGCA |  |  | 53.2 | 9.67
23 | CGCUACACCCAGAAGGACAUGAGGAUCACCCAUGUAGGAUAUGGGAGACACAGUCCCAUGUAGAGAAACUACGCUAGUGUAGCG |  |  | 200 | 81.4
24 | GCAGCACAUGAGGAUCACCCAUGUCUUCGGAGUCGAGGAUAUGGUCACUGUAAACAGUGGCCAGAAGGCGAGUUGC |  |  | 31.7 | 27.2
25 | CCUUGAUAAUAUCUUCACAUGAGGAUCACCCAUGUCGCUCGACAGGAUAUAUUUGAUUUGUUUAAGUAGAAGGGUCGCAGAUUC |  |  | 123 | 111
26 | GUAGGGAUUACAUGAGGAUCACCCAUGUCAGAACGGGUAAUCAGAAGGUAUUAUUAGGGAGAGGGUAAGGAUAUGAUUUUUUAU |  |  | 433 | 344
27 | AAUUAUUAUUGAGGAUAUCGUAUUGAAACAAUACGAGAAGGCGGAAUAAACAUGAGGAUCACCCAUGUGAGCCUGAUGCUUGUG | 17 | 18.7 |  | 
28 | UAAACGUUCUAGAAGGUGCUUUUGUUAAACAAGCAAGGAUAUAGACAUGAGGAUCACCCAUGUCUUUUAGACAUCGACAUACUU | 6.9 | 8.03 |  | 

Row | Sequence | apparent Kd [1] [nM] | apparent Kd [2] [nM] | apparent Kd [3] [nM] | apparent Kd [4] [nM]
29 | UUAAUUUGAUGAUAUUAUGAUAUUAGAAGGCUGUACAUGUUGAUACAUGAGGAUCACCCAUGUAUAGAGGAUAUAGACAAUUUU | 27.8 | 57.3 |  | 
30 | GACAUGAGGAUCACCCAUGUCCCUCCAGAAGGCUGGCGCGCGAAACCUAAAUCAGUUCCGGGCACAGAGGAUAUGGGCGGUUGG |  |  | 164 | 34.3
31 | AGCCGUGUACAGAAGGGCGACAUGAGGAUCACCCAUGUCUCCUUGUUGGUCGUAGGAUAUGUACCGUGGCUCUCUACUGUGGGA | 5.96 | 7.28 |  | 
32 | UACAUUAACAUGAGGAUCACCCAUGUUGGCCAGUCUCUCACCAGAAGGCACGUAGAGUACAACAGUGAGGAUAUGGGUGACAUA |  |  | 139 | 86.1
33 | GCGUUCUUGUAGAAGGUACAUACAAUCUCUUUUUAACACAUGACACAUGAGGAUCACCCAUGUUGUAAGGAUAUACAUGAACGC |  |  | 8.7 | 8.86
34 | AAAAGACAUGAGGAUCACCCAUGUCUUCGGACAUGAGGAUAUGUACAGACUUCGGUCUGUACAGAAGGCAUGUCAA |  |  | 39.8 | 17.2
35 | GGAGCACACAUUAACAUGAGGAUCACCCAUGUCAAAAGACAUGAGGAUAUGGAUACGAAAAGGAUCCAGAAGGCAUGGUGCUCC |  |  | 693 | 72.5
36 | AGUCGGCGAGGAUAUACAUGAGGAUCACCCAUGUGAGAUAGUGCACGCGUACGUGUACGUAGAAGGCGCUGACA | 12.1 | 23.2 |  | 
37 | UCAUUUCUGAAAGGAUAUUAAUUCAUGACGAUACAUGAGGAUCACCCAUGUUAAGAAGGUUCAAAUACAAAUAAUGCAUUGUUC | 13.2 | 11.1 |  | 
38 | GAAUUACAUGAGGAUCACCCAUGUGAGGAUAUCGAUGUAACUAGCAGCGUGCGGGACUCGAGAAGGCACUUGGA | 39.1 | 67.5 |  | 
39 | GCGGUACAUGAGGAUCACCCAUGUCAGGAUAUCCGCUGUUUGUUAAUAAGCAGGCGGUGGAGAAGGGACUUCGC | 32 | 33.1 |  | 
40 | UUUUUAUAAGAGAAGGAGGACUUCAUGAGGAUCACCCAUGUGUUAGUACUUAGGAUAUUUAAUAACAUGAGGAUCACCCAUGUC |  |  | 49.4 | 49.2
41 | CGCUGGACUGAGAAGGCCAUGUGGGACGCGAACAGUGAUGUUAGGGCAUGGAGGAUAUCAGACAUGAGGAUCACCCAUGUAACC |  |  | 392 | 38
42 | UGCACGAGGCAAGGAUAUGCUGACAUGAGGAUCACCCAUGUGAGCAUGGGUCUGGUACGGGAUCAGCAGAAGGUGCACCGAGGU | 36.8 | 27.4 |  | 
43 | UCGAUUAUACAAGGAUAUCAAUUGUAAUUGAGACUUACAUGAGGAUCACCCAUGUUAAUAUUUUUUGAGAAGGUGUAUUUUCAG |  |  | 47.3 | 26.8
44 | CCGUGAAGGACAGGAUAUGGACAUGAGGAUCACCCAUGUACAUGGGAAUAUAUACUGAAUUUAUACUAGAAGGGUUACAUAAAU | 21.8 | 19.4 |  | 
45 | GAUUCACAUGAGGAUCACCCAUGUCGUUUUAUGGGAGGAUAUACGUGGACCGUAGUCCGCGUAGAAGGCCUAAUUG |  |  | 102 | 30.4
46 | UUAGAUUAUUGAGGAUAUGGAUCUUAUUAUUAACCAGAAGGCAAACUCAACAUGAGGAUCACCCAUGUAUAAAGGGUAUUAGUU | 89.5 | 83.4 |  | 
47 | ACCUGACAUGAGGAUCACCCAUGUCAGGAUAUGUACAUCAGGAAAAAAAAACUGAUGUACAGAAGGGACUUGGG | 22.4 | 18.1 |  | 
48 | CAGUACUGAGGAUAUACAUGAGGAUCACCCAUGUGUUCCUGCUAGGAAACUAGCAAAAGUAGAAGGCAGUACUG | 25.2 | 532 |  | 
49 | UUAUGCUGAGAGAAGGUUCAAACUACAUAUUGCAUACAUGAGGAUCACCCAUGUUGGUGAAUAAGAAAGGAUAUUUUACUGUAU | 86.6 | 63.1 |  | 
50 | GUCAGCUCGUGAGGAUAUACAACACUGCUUCGGCAGUGUAAUAAGAUCACAUGAGGAUCACCCAUGUAGAAGGCACGAGCUGAU | 12 | 250 |  | 
51 | CGUAGGAUCCAGAAGGCAUGAAACAUGAGGAUCACCCAUGUCAAAGACAUGAGGAUAUGGAUCCUACGAAAAGUGCGAAAGCAC |  |  | 4.1 | 3.15
52 | AAAAGUUGAGGAUAUACAAAAUGAUUGCGAAAUCAAUUAAAACAUGAGGAUCACCCAUGUAGAAGGCGAUAAAA | 31.1 | 25.9 |  | 
53 | UUUGCAUUCCGAGGAUAUUCAUUUAAUGACUUCACAUGAGGAUCACCCAUGUGGCGAUAGCGCCGGGAGAAGGCGGUUUGCUUU |  |  | 23.1 | 25.7
54 | GCACUGGAUGUAGGAUAUCAGGACGAUAAGUCCUGAGAAGGACAUGAGGAUCACCCAUGUGAUAAAACCAGUGCAAAUAAUAUA | 18.5 | 109 |  | 
55 | UGUCAGAGCAGAGGAUAUUACAUGAGGAUCACCCAUGUAUGAACCAAUAGCUGGAAACAGCAAUGUAAGAAGGCUGCUCCGACA | 11.9 | 130 |  | 
